# According to publication PMC7359938 (Clinical and Translational Science, 2020):
# How the values were obtained:
# VMAT2 = details: in vitro, rats; ref Teva Pharmaceuticals, data on file; cited from earlier work
# [1] = pivotal randomized controlled study; cited from earlier work
# [2] = Safety and tolerability evaluation; type: in vivo, human
# Procedure, shortened: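 Fasted healthy men and women (21) received a single oral 25 mg dose with 250 mL water in a double-blind two-period crossover (5-day inpatient stays, ≥7-day washout). Safety covered everyone given at least one dose. Twelve-lead ECG was taken predose and at 1, 2 and 24 h. Hematology, serum chemistry and urinalysis were done at admission and at ~24 and 72 h after ≥10 h fasting. Results were summarized by treatment.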
# [3] = cited from earlier work
# [4] = Study AUS‐SD‐809‐CTP‐06, single 25 mg dose
compound,measurement,setting,value
"COc1cc2c(cc1OC)[C@H]1CC(=O)[C@H](CC(C)C)CN1CC2 (racemic) [Tetrabenazine, cis‐rac –1,3,4,6,7,11b‐hexahydro‐9,10‐dimethoxy‐3‐(2‐methylpropyl)2H‐benzo[a]quinolizin‐2‐one]",Effect of deuteration on binding to VMAT2,VMAT2,did not change the binding
same,Patients requiring dose reduction for intolerability,[1],44%
same,Reported events of dizziness,[2]; Study AUS‐SD‐809‐CTP‐06,three
same,Number of subjects with at least one treatment‐emergent adverse event (TEAE),[2]; [4],9
same,Percentage of subjects with at least one treatment‐emergent adverse event (TEAE),[2]; [4],45%
same,Subjects with headache,[2]; [4],15%
same,Subjects with nausea,[2]; [4],15%
same,Subjects with somnolence,[2]; [4],10%
same,Tolerability of single doses,"[2]; both studies, incl. 14C‐labeled analogues",well‐tolerated
same,Serious or severe TEAEs,[2]; either study,no serious or severe TEAEs
same,"Clinical laboratory assessments, vital signs parameters, ECG measurements, physical examinations",[2]; following either treatment,no clinically significant findings
same,BDDCS classification,[3],Class II
